Only some compounds are listed: those with a hit (about 1.8% of all), similar ones and a draw of the others.
PTPN22 inh 2 – inhibitors of human LYP (PTPN22) phosphatase | AID 640 | inhibition, % at 2 µM | recombinant LYP catalytic domain, DiFMUP fluorescence | 96,000 tested, 0.21% active;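 active = inhibition at 2 µM at or above a set limit, the screen mean plus 3 SD, cut at about 24% in these data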;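 also: 0% = DMSO with enzyme and 100% = enzyme fully blocked by orthovanadate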
Target sequence (Q9Y2R2 whole entry, looked up, the tested form may be a part): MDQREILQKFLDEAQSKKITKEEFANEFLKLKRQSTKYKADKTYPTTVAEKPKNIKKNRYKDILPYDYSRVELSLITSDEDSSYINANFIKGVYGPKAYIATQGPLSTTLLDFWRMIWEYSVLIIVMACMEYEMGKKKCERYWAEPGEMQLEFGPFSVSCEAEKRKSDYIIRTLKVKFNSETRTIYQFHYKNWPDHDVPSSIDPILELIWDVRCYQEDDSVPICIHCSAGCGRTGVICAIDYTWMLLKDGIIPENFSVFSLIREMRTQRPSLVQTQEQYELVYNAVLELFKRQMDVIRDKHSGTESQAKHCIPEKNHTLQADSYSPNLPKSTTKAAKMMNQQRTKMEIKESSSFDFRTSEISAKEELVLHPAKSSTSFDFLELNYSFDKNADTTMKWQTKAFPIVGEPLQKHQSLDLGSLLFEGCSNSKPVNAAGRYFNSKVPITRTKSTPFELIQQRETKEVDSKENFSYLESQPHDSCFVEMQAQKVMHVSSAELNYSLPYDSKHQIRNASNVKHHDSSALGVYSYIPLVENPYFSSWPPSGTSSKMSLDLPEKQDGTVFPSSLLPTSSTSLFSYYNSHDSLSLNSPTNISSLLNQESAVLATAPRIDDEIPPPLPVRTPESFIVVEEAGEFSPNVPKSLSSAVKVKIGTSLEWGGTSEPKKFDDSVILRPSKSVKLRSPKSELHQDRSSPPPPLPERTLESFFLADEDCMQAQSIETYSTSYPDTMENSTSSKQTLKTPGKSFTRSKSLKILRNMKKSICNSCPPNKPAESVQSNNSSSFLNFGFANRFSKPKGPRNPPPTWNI
Rev-RRE block – disrupts HIV-1 Rev binding to RRE RNA | P05866 | Rev peptide-RRE RNA binding, FRET | inhibition, % at 8 µM | 97,000 tested, 0.79% active | AID 704;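 active = inhibition above the screen-wide mean plus 3 SD, cut at about 35% in these data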;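 also: 0% = median DMSO wells and 100% = median Neomycin B control wells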
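Test system: labelled RRE RNA duplex and labelled Rev peptide. Times: 5 min compound–RNA preincubation, then 15 min with peptide, 25 °C. Doses: single-dose 8 µM. Measured by: FRET, excitation 480 nm, emission 540 nm donor and 671 nm acceptor. Measure: % inhibition of FRET ratio versus controls.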
FAK blocker – inhibitors of human focal adhesion kinase; Q05397; biochemical FAK kinase activity assay; inhibition, %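 (tested at 7 µM)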; 97,000 tested, 0.84% active; AID 727; in the data active = inhibition above about 19%;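 also: 0% = DMSO and 100% = reference compound high control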
PTPN22 act – LYP (human) phosphatase activation; activation, % at 2 µM; recombinant LYP, DiFMUP fluorescence; 0 = plate median, 100 = signal doubled; Q9Y2R2; 96,000 tested, 0.11% active;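 active = activation at 2 µM above a set limit, the mean plus 5 SD, cut at about 37% in these data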
The depositor's hits bear a star; . = not tested or not shown; [ ] = another dose, or the depositor's remark.

SMILES	PTPN22 inh 2	Rev-RRE block	FAK blocker	PTPN22 act
Nc1cc(N)c(OCC(F)(F)F)cc1OCC(F)(F)F	0.1	67.9*	14.3	-0.7
O=C(O)COc1ccc(/C=N/NC(=O)C2CCCN2S(=O)(=O)c2ccc(Cl)cc2)cc1 (centres undefined)	7.3	2.3	0.1	-7.6
CC(C)c1nnc(NC(=O)c2cccnc2)s1	11.6	8.7	0.9	-9.5
O=[N+]([O-])c1ccc(Sc2n[nH]c(-c3ccc(Cl)cc3Cl)n2)nc1	-2.8	-3.2	-7.1	7.2
N#CC1=C(N)SC(N)=C(C#N)C1c1ccc(C(F)(F)F)cc1	9.1	41.8*	-9.1	-3.3
Cc1ccc(C(=O)C(OC(=O)CNS(=O)(=O)c2ccccc2)c2ccccc2)cc1 (centres undefined)	1.1	17.1	-1.1	-0.6
COc1ccc(-c2cc(C(=O)O)c3c(C)nn(-c4ccccn4)c3n2)cc1	0.6	11.1	-4.8	2.1
CN1C=CC2=C(C#N)C(N)C(C#N)(C#N)[C@H](c3ccccc3)[C@H]2C1 (some centres undefined)	-0.7	59.6*	2.8	2.7
Cc1ccc(S(=O)(=O)N(CC(=O)N2CCN(c3ccc(F)cc3)CC2)C2CCCCC2)cc1	10.9	-0.1	2.6	-9.4
COCCCN1C(=O)C(O)=C(C(=O)c2ccco2)C1c1ccc(Br)cc1 (centres undefined)	17.3	4.1	-2.3	-15.9
Cc1cc([N+](=O)[O-])nn1CC(=O)NNC(=S)Nc1ccc([N+](=O)[O-])cc1	35.3*	-2.2	-6.5	-33.1
CNc1nnc(-c2cc3ccccc3oc2=O)s1	-9.2	52.3*	4.0	9.9
CCOC(=O)c1cc(C)n(Cc2ccc(OCC)c(OC)c2)c1C	16.8	-1.3	-0.7	-14.8
CN1CCc2nc(SCc3ccc(Cl)cc3)c(C#N)c(-c3cccs3)c2C1	-26.7	40.2*	7.2	31.3
Nc1c(C(=O)Nc2ccccc2F)sc2nc(Cc3ccccc3)cc(C(F)(F)F)c12	1.5	82.2*[fluorescence artefact?]	-1.0	-2.8
CC1C/C(=C/c2cccn2C)C(=O)/C(=C/c2cccn2C)C1 (centres undefined)	11.3	135.8*[fluorescence artefact?]	-0.8	-11.0
Cc1ccc(NC(=O)CN2C(=O)S/C(=C\c3cccn3C)C2=O)cc1	10.5	9.5	-3.3	-6.3
COC(=O)C1=NN(c2ccccc2)C2(S1)SC(C(C)=O)=C(C)N2c1ccccc1 (centres undefined)	0.8	-0.5	2.5	2.2
Cc1cccc(N=c2oc3cc(O)ccc3cc2C(N)=O)c1	-0.5	46.9*	11.4	0.9
CCOc1ccccc1C1C(C#N)=C(N)Oc2n[nH]c(CC)c21 (centres undefined)	-1.8	0.8	17.1	1.1
CN(C)C(/C=C/Nc1ccc(F)cc1)=C(C#N)C#N	.	4.4	0.4	.
c1ccc2c(CCNc3ncnc4nc[nH]c34)cccc2c1	6.6	-5.2	21.4*	-6.0
Cc1ccccc1C1C(C#N)=C2NC(=O)c3c(sc4c3CCCCC4)N2C2=C1C(=O)CC(C)(C)C2 (centres undefined)	1.8	39.5*	-10.7	0.6
N#C/C(=C/c1ccc(N2CCOCC2)o1)c1ccc(Cl)cc1	13.4	112.6*[fluorescence artefact?]	1.4	-10.5
Cc1nc(S/C(=C/c2ccc(-c3cccc(Cl)c3)o2)C(=O)O)n[nH]1	24.4*	28.8	3.3	-20.8
SMILES	PTPN22 inh 2	Rev-RRE block	FAK blocker	PTPN22 act
COc1ccc2[nH]c(=O)c(CNc3cccc(C)c3)cc2c1	1.6	57.2*	7.1	0.1
COC(=O)c1c(NC(=O)c2ccco2)sc(C)c1C	9.1	7.1	-0.2	-8.6
COc1ccc(N=CC2=C(Nc3ccc(OC)cc3)c3c(C)nn(-c4ccccn4)c3CC2)cc1	10.6	87.0*[fluorescence artefact?]	20.3*	-10.0
CC(C)Nc1nc(NC(C)C)nc(OCCOC(=O)Nc2ccccc2)n1	-1.0	8.0	-0.4	0.2
NC(=S)c1cc2ccc(O)cc2oc1=O	8.5	22.0	7.6	-3.5
CC1=Nc2ccccc2/C1=C\c1nc(-c2ccc(C(F)(F)F)cc2)oc1O	4.1	125.8*[fluorescence artefact?]	4.9	-2.4
COc1cc2c(cc1NC(=O)C(c1ccccc1)c1ccccc1)CCCC2	2.9	21.0	1.7	-1.0
CCOC(=O)C1=C(c2ccccc2)N=c2s/c(=C\c3cc(OC)c(OC)c(OC)c3)c(=O)n2C1c1cccs1 (centres undefined)	0.7	5.4	-1.4	3.2
CCOC(=O)C1=C(CSc2nc3c(cc2C#N)CN(C)CC3)OC(N)=C(C#N)C1c1ccc(Cl)cc1 (centres undefined)	8.8	58.1*	9.2	-9.0
COc1ccccc1N=c1oc2cc(O)ccc2cc1C(N)=O	-0.1	62.7*	6.9	-2.9
O=C1S/C(=C/c2ccc(N3CCOCC3)o2)C(=O)N1Cc1ccc(F)cc1	-2.0	115.0*[fluorescence artefact?]	-1.1	6.3
CN(CC(CC(=O)Nc1nncs1)c1ccccc1)S(=O)(=O)c1ccc(Br)cc1 (centres undefined)	-16.8	11.3	2.6	16.1
Oc1c(C=Nc2cccc3cccnc23)sc2ccccc12	4.5	133.3*[fluorescence artefact?]	4.2	-3.7
Cc1ccc(-c2ccc(/C=C(\C#N)C(=O)Nc3cc(C)nn3-c3ccccc3)o2)cc1	1.4	103.4*[fluorescence artefact?]	1.8	-3.5
CCOC(=O)c1sc2nc(N3CCOCC3)c3c(c2c1N)CCCC3	7.5	2.0	5.8	-5.2
Cc1ccc(C2C(C#N)=C(N)SC(N)=C2C#N)o1	-3.3	91.7*[fluorescence artefact?]	2.3	3.2
O=c1oc2ccccc2cc1-c1nc(-c2cccs2)cs1	-0.3	61.5*	1.5	-2.2
CCOC(=O)N1CC=C2C(C#N)=C(N)C(C#N)(C#N)[C@H](c3ccccc3OCC)[C@H]2C1	3.8	15.1	1.6	-5.1
CC(C)(C)NS(=O)(=O)c1cnc(Cl)c(Cl)c1	1.5	4.7	-1.3	3.1
NC(=O)C[n+]1cccc2ccccc21	-5.7	36.8*	1.7	11.5
COc1ccc(-n2nnnc2SCC(=O)c2ccc(O)c(O)c2)cc1	35.0*	1.5	-3.2	-37.8
CC(C)NC(=O)c1sc2nc(-c3cccs3)cc(-c3cccs3)c2c1N	19.6	11.4	-1.5	-17.7
COCCn1c(-c2ccc(OC)cc2)cnc1SCC(=O)Nc1cccc2ccccc12	6.8	2.5	2.6	-9.0
NC(=O)Nc1ccc(F)cc1	-16.8	7.3	-1.8	18.1
O=C(Nc1ccccc1-c1nnc(SCc2ccccc2Cl)o1)c1ccccc1	1.5	14.7	-0.9	-5.5
SMILES	PTPN22 inh 2	Rev-RRE block	FAK blocker	PTPN22 act
COc1ccc(-n2c(COc3cccc4ccccc34)nnc2SCC(=O)NCc2ccco2)cc1	-9.3	-1.1	1.4	5.1
O=C1c2cccc3c(N4CCCCC4)ccc(c23)C(=O)N1CCO	8.2	118.0*[fluorescence artefact?]	4.0	-3.4
Cc1cccc(NC(=O)N(C)Cc2cccs2)c1	-6.0	1.9	1.9	4.6
c1ccc2[nH]c(CN3CCOCC3)nc2c1	7.1	6.5	0.7	-6.2
Cn1c(=O)cc(SCC(=O)NCCN2CCN(c3ccccc3F)CC2)c2cc(Cl)ccc21	33.2*	5.5	-3.0	-32.8
CCOC(=O)Cc1csc(NC(=O)c2sc3nc4c(C)cc(C)cc4cc3c2N)n1	6.8	107.5*[fluorescence artefact?]	1.5	-1.7
CC(=O)c1cccc(NC(=S)NC(=O)CC(C)(C)C)c1	1.1	0.2	6.4	2.8

Compound activity deposited in PubChem BioAssay by several laboratories.
